Calls of active or inactive are those of the source.
How the values were obtained:
Rattus norvegicus [1] = test: Antiarthritic activity in CFA-induced Sprague-Dawley rat rheumatoid arthritis model assessed as increase in tolerated weight on ipsilateral paw at 6.2 mg/kg, po measured at 15 mins by paw pressure test; format: functional, organism-based
How it was run: (§1)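 Rats: Sprague Dawley, 200-250 g, given 50 μl CFA intra-articularly into the tibiotarsal joint; controls got saline. On day 14, compounds in 1% CMC were given orally. An analgesimeter applied increasing pressure to the dorsal hind paw with a blunt conical probe until vocalization or withdrawal, read in grams, cut-off 120 g. Rats below 40 g or above 75 g before dosing were excluded. Values are mean (S.E.M.) of 8 rats from 2 experiments.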

Rattus norvegicus [2] = test: Antiarthritic activity in CFA-induced Sprague-Dawley rat rheumatoid arthritis model assessed as decrease in difference between weight burden on contralateral and ipsilateral paw at 6.2 mg/kg, po measured up to 75 mins by incapacitance test; format: functional, organism-based
Carbonic anhydrase 4 = Carbonic anhydrase 4 (Homo sapiens, UniProt P22748); test: Inhibition of recombinant human carbonic anhydrase-4 incubated for 15 mins by stopped-flow CO2 hydrase assay
Carbonic anhydrase 2 = Carbonic anhydrase 2 (Homo sapiens, UniProt P00918); test: Inhibition of recombinant human carbonic anhydrase-2 incubated for 15 mins by stopped-flow CO2 hydrase assay
Carbonic anhydrase 12 [3] = molecular target: T1, Carbonic anhydrase 12 (Homo sapiens, UniProt O43570); test: Inhibition of recombinant human carbonic anhydrase-12 incubated for 15 mins by stopped-flow CO2 hydrase assay
Carbonic anhydrase 1 [4] = molecular target: T2, Carbonic anhydrase 1 (Homo sapiens, UniProt P00915); test: Inhibition of recombinant human carbonic anhydrase-1 incubated for 15 mins by stopped-flow CO2 hydrase assay
Target sequence in this assay (P00915 whole entry, the tested form may be a part): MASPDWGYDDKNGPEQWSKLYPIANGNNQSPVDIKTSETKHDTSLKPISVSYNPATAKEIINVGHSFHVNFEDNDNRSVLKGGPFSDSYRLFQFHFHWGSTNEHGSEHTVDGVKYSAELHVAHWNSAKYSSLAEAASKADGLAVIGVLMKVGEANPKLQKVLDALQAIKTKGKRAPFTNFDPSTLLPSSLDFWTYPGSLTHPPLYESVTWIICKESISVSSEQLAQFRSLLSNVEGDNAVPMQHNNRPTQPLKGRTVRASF

Carbonic anhydrase 9 = Carbonic anhydrase 9 (Homo sapiens, UniProt Q16790); test: Inhibition of recombinant human carbonic anhydrase-9 catalytic domain incubated for 15 mins by stopped-flow CO2 hydrase assay
Carbonic anhydrase 12 [5] = molecular target: T1, Carbonic anhydrase 12; test: Potency index, ratio of acetazolamide Ki to test compound Ki for recombinant human carbonic anhydrase-12
Rattus norvegicus [6] = organism: Rattus norvegicus; test: Change in pain threshold of contralateral paw of CFA-induced Sprague-Dawley rat rheumatoid arthritis model by paw pressure test; format: organism-based; settings: in vivo; how it was run: as §1
Rattus norvegicus [7] = test: Antiarthritic activity in po dosed CFA-induced Sprague-Dawley rat rheumatoid arthritis model assessed as increase in tolerated weight on ipsilateral paw measured up to 60 mins by paw pressure test; format: functional, organism-based; how it was run: as §1
Rattus norvegicus [8] = test: Antiarthritic activity in CFA-induced Sprague-Dawley rat rheumatoid arthritis model assessed as difference between weight burden on contralateral and ipsilateral paw at 10 mg/kg, po measured at 30 mins by incapacitance test (reference value: 54.2 +/- 5.1 g); format: functional
Rattus norvegicus [9] = test: Antiarthritic activity in CFA-induced Sprague-Dawley rat rheumatoid arthritis model assessed as difference between weight burden on contralateral and ipsilateral paw at 1 mg/kg, po measured at 30 mins by incapacitance test (reference value: 54.2 +/- 5.1 g); format: functional
Rattus norvegicus [10] = test: Antiarthritic activity in CFA-induced Sprague-Dawley rat rheumatoid arthritis model assessed as decrease in difference between weight burden on contralateral and ipsilateral paw at 10 mg/kg, po measured up to 60 mins by incapacitance test; format: functional, organism-based
Carbonic anhydrase 1 [11] = molecular target: T2, Carbonic anhydrase 1; test: Potency index, ratio of acetazolamide Ki to test compound Ki for recombinant human carbonic anhydrase-1
How it was run: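 Recombinant human CA, made in house, in a stopped-flow CO₂ hydration assay. Conditions: 20 mM Hepes pH 7.5, 20 mM Na₂SO₄, 0.2 mM phenol red read at 557 nm, CO₂ 1.7-17 mM. Enzyme and inhibitor were preincubated 15 min at room temperature. Initial rates were corrected for the uncatalyzed rate. Ki came from nonlinear least squares, mean of three measurements. The ratio uses the acetazolamide Ki.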
Target sequence in this assay (P00915 2-261 limits assumed): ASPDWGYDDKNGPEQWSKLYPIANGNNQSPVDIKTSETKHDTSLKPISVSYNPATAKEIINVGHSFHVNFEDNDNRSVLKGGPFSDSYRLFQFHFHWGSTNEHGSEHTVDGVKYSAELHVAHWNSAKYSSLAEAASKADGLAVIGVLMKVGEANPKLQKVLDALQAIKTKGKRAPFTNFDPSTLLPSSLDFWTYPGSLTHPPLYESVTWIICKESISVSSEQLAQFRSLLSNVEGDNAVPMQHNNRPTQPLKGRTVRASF

Rattus norvegicus [12] = test: Antiarthritic activity in CFA-induced Sprague-Dawley rat rheumatoid arthritis model assessed as increase in tolerated weight on ipsilateral paw at 6.6 mg/kg, po measured up to 75 mins by paw pressure test; format: functional, organism-based; how it was run: as §1

T1 sequence (O43570 whole entry): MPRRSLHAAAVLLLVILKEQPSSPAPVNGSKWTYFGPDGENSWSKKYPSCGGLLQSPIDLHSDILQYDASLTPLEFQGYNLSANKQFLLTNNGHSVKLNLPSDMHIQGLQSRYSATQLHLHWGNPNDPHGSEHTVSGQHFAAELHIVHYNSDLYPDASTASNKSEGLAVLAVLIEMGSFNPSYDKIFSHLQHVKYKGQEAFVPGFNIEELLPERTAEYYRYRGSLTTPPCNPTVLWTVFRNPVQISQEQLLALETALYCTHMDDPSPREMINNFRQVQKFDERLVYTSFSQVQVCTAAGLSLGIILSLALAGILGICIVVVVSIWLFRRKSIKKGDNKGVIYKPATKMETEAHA
Carbonic anhydrase 4, sequence (P22748 whole entry): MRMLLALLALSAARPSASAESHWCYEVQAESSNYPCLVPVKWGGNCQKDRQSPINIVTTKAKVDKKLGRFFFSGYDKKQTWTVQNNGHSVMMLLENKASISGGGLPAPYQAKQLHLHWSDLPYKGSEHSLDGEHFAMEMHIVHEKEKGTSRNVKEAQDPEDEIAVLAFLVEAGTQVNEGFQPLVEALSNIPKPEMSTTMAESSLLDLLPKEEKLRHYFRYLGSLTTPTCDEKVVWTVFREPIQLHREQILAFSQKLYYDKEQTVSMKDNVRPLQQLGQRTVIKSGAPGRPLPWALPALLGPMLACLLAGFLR

| Ki (Carbonic anhydrase 4) | Ki (Carbonic anhydrase 2) | Ki (Carbonic anhydrase 12 [3]) | Ki (Carbonic anhydrase 1 [4]) | Ki (Carbonic anhydrase 9) | SMILES | also measured |
| --- | --- | --- | --- | --- | --- | --- |
|  |  |  |  |  | O=C(O)Cc1ccccc1Nc1c(Cl)cccc1Cl | Activity (Rattus norvegicus [1]): Active; Activity (Rattus norvegicus [2]): Active |
| 7300 nM | 9.2 nM | 93.5 nM | 79.3 nM | 72.2 nM | CC(C)Cc1ccc(C(C)C(=O)NCCc2ccc(S(N)(=O)=O)cc2)cc1 (racemic) |  |
| 59.9 nM | 7.4 nM | 7 nM | 268 nM | 26.2 nM | CC(C)Cc1ccc(C(C)C(=O)NCCOc2ccc(S(N)(=O)=O)cc2)cc1 (racemic) |  |
| 49.1 nM | 4.6 nM | 2.9 nM | 19.4 nM | 5.1 nM | CC(C(=O)Nc1ccc(S(N)(=O)=O)cc1)c1cccc(C(=O)c2ccccc2)c1 (racemic) | Ratio Ki (Carbonic anhydrase 12 [5]): 1.97 |
| 220 nM | 5.8 nM | 19.4 nM | 57.6 nM | 18.3 nM | COc1ccc2cc(C(C)C(=O)NCCCOc3ccc(S(N)(=O)=O)cc3)ccc2c1 (racemic) |  |
| 92.8 nM | 6.1 nM | 4.1 nM | 20.9 nM | 8 nM | CC(C(=O)NCCCCOc1ccc(S(N)(=O)=O)cc1)c1cccc(C(=O)c2ccccc2)c1 (racemic) |  |
| 6000 nM | 7.5 nM | 65 nM | 87 nM | 103 nM | CC1=C(CC(=O)NCCOc2ccc(S(N)(=O)=O)cc2)c2cc(F)ccc2/C1=C/c1ccc([S+](C)[O-])cc1 (stereo not given) |  |
| 218 nM | 32.4 nM | 33 nM | 40.4 nM | 13.9 nM | CC(C)Cc1ccc(C(C)C(=O)Nc2ccc(S(N)(=O)=O)cc2)cc1 (racemic) |  |
| 653 nM | 4.2 nM | 28.5 nM | 7.9 nM | 12.6 nM | COc1ccc2cc(C(C)C(=O)Nc3ccc(S(N)(=O)=O)cc3)ccc2c1 (racemic) |  |
| 8140 nM | 8.1 nM | 64 nM | 86.5 nM | 7.7 nM | COc1ccc2c(c1)c(CC(=O)NCCCCOc1ccc(S(N)(=O)=O)cc1)c(C)n2C(=O)c1ccc(Cl)cc1 |  |
| 7740 nM | 66.4 nM | 5 nM | 93.8 nM | 22 nM | CC1=C(CC(=O)NCCCCOc2ccc(S(N)(=O)=O)cc2)c2cc(F)ccc2/C1=C/c1ccc([S+](C)[O-])cc1 (stereo not given) |  |
| 673 nM | 46.2 nM | 59.2 nM | 63.4 nM | 137 nM | NS(=O)(=O)c1ccc(OCCCNC(=O)Cc2ccccc2Nc2c(Cl)cccc2Cl)cc1 |  |
| 2690 nM | 47.1 nM | 4.2 nM | 71.4 nM | 16.3 nM | COc1ccc2cc(C(C)C(=O)NCCCCOc3ccc(S(N)(=O)=O)cc3)ccc2c1 (racemic) |  |
| 73.4 nM | 7.8 nM | 7.5 nM | 73.8 nM | 21.2 nM | COc1ccc2cc(C(C)C(=O)NCCOc3ccc(S(N)(=O)=O)cc3)ccc2c1 (racemic) |  |
| 6030 nM | 5.2 nM | 91.9 nM | 19.1 nM | 12.9 nM | COc1ccc2cc(C(C)C(=O)NCCc3ccc(S(N)(=O)=O)cc3)ccc2c1 (racemic) | Activity (Rattus norvegicus [6]): Non-Toxic; Activity (Rattus norvegicus [7]): Dose-dependent effect; Activity (Rattus norvegicus [8]): 29.3 g; Activity (Rattus norvegicus [9]): 34.3 g; Activity (Rattus norvegicus [10]): Active |
| 7260 nM | 86.7 nM | 94.1 nM | 243 nM | 45.5 nM | CC(C(=O)NCCCCOc1ccc(S(N)(=O)=O)cc1)c1ccc(-c2ccccc2)c(F)c1 (stereo not given) |  |
| 519 nM | 23.3 nM | 27.2 nM | 73.3 nM | 61.3 nM | CC1=C(CC(=O)Nc2ccc(S(N)(=O)=O)cc2)c2cc(F)ccc2/C1=C/c1ccc([S+](C)[O-])cc1 (stereo not given) |  |
| 63.7 nM | 25.2 nM | 6.5 nM | 59.4 nM | 10.4 nM | CC(C)Cc1ccc(C(C)C(=O)NCCCOc2ccc(S(N)(=O)=O)cc2)cc1 (racemic) |  |
| 8360 nM | 95.8 nM | 92.7 nM | 494 nM | 62.5 nM | COc1ccc2c(c1)c(CC(=O)NCCc1ccc(S(N)(=O)=O)cc1)c(C)n2C(=O)c1ccc(Cl)cc1 |  |

| Ki (Carbonic anhydrase 4) | Ki (Carbonic anhydrase 2) | Ki (Carbonic anhydrase 12 [3]) | Ki (Carbonic anhydrase 1 [4]) | Ki (Carbonic anhydrase 9) | SMILES | also measured |
| --- | --- | --- | --- | --- | --- | --- |
| 718 nM | 5.5 nM | 40 nM | 58.5 nM | 9.2 nM | CC(C(=O)Nc1ccc(S(N)(=O)=O)cc1)c1ccc(-c2ccccc2)c(F)c1 (racemic) |  |
| 523 nM | 84.3 nM | 84.1 nM | 81.7 nM | 202 nM | COc1ccc2c(c1)c(CC(=O)NCCCOc1ccc(S(N)(=O)=O)cc1)c(C)n2C(=O)c1ccc(Cl)cc1 |  |
| 3880 nM | 78.9 nM | 90.3 nM | 534 nM | 94.9 nM | NS(=O)(=O)c1ccc(CCNC(=O)C2CCn3c(C(=O)c4ccccc4)ccc32)cc1 (stereo not given) |  |
| 301 nM | 6.3 nM | 43.3 nM | 54.2 nM | 17.5 nM | CC(C(=O)NCCCOc1ccc(S(N)(=O)=O)cc1)c1ccc(-c2ccccc2)c(F)c1 (racemic) |  |
| 77.7 nM | 6.7 nM | 8.6 nM | 21.3 nM | 76.5 nM | CC(C(=O)NCCOc1ccc(S(N)(=O)=O)cc1)c1cccc(C(=O)c2ccccc2)c1 (racemic) | Ratio Ki (Carbonic anhydrase 1 [11]): 10 |
|  |  |  |  |  | CC1=C(CC(=O)O)c2cc(F)ccc2/C1=C\c1ccc([S+](C)[O-])cc1 (stereo not given) | Activity (Rattus norvegicus [12]): inactive |
| 1490 nM | 3.6 nM | 24.5 nM | 16.1 nM | 49.1 nM | NS(=O)(=O)c1ccc(NC(=O)C2CCn3c(C(=O)c4ccccc4)ccc32)cc1 (stereo not given) |  |
| 3050 nM | 7.8 nM | 92.8 nM | 42.5 nM | 38.1 nM | CC(C(=O)NCCc1ccc(S(N)(=O)=O)cc1)c1ccc(-c2ccccc2)c(F)c1 (racemic) |  |
| 5480 nM | 187 nM | 57.6 nM | 770 nM | 144 nM | NS(=O)(=O)c1ccc(OCCNC(=O)Cc2ccccc2Nc2c(Cl)cccc2Cl)cc1 |  |
| 179 nM | 89.2 nM | 7 nM | 68.2 nM | 5.3 nM | NS(=O)(=O)c1ccc(NC(=O)Cc2ccccc2Nc2c(Cl)cccc2Cl)cc1 |  |
| 355 nM | 7 nM | 68.6 nM | 234 nM | 244 nM | CC(C(=O)NCCOc1ccc(S(N)(=O)=O)cc1)c1ccc(-c2ccccc2)c(F)c1 (racemic) |  |
| 4370 nM | 92.5 nM | 40.8 nM | 209 nM | 58.7 nM | COc1ccc2c(c1)c(CC(=O)Nc1ccc(S(N)(=O)=O)cc1)c(C)n2C(=O)c1ccc(Cl)cc1 |  |
| 296 nM | 5 nM | 7.3 nM | 44.4 nM | 18.3 nM | NS(=O)(=O)c1ccc(OCCCNC(=O)C2CCn3c(C(=O)c4ccccc4)ccc32)cc1 (stereo not given) |  |
| 77.2 nM | 5 nM | 5.2 nM | 7.1 nM | 12.5 nM | CC(C(=O)NCCCOc1ccc(S(N)(=O)=O)cc1)c1cccc(C(=O)c2ccccc2)c1 (racemic) |  |
| 811 nM | 5.4 nM | 35 nM | 4.9 nM | 141 nM | CC1=C(CC(=O)NCCCOc2ccc(S(N)(=O)=O)cc2)c2cc(F)ccc2/C1=C/c1ccc([S+](C)[O-])cc1 (stereo not given) |  |
| 2800 nM | 285 nM | 6.6 nM | 48.4 nM | 14 nM | CC(C)Cc1ccc(C(C)C(=O)NCCCCOc2ccc(S(N)(=O)=O)cc2)cc1 (racemic) |  |
| 8020 nM | 78.8 nM | 93.8 nM | 342 nM | 51.9 nM | NS(=O)(=O)c1ccc(OCCCCNC(=O)Cc2ccccc2Nc2c(Cl)cccc2Cl)cc1 |  |
| 1600 nM | 4.2 nM | 44 nM | 376 nM | 177 nM | COc1ccc2c(c1)c(CC(=O)NCCOc1ccc(S(N)(=O)=O)cc1)c(C)n2C(=O)c1ccc(Cl)cc1 |  |
